The source made the active and inactive calls. The calls are words filed in the database; no cut-off is given here.

The text below walks through data of ChEMBL document CHEMBL4428023, “1,4-Dihydropyridines Active on the SIRT1/AMPK Pathway Ameliorate Skin Repair and Mitochondrial Function and Exhibit Inhibition of Proliferation in Cancer Cells” (J Med Chem, 2016).

Test [1] in a line: Antiproliferative activity against human SAN cells assessed as cell viability after 72 hrs by MTT assay. The format is functional, cell-based. Summed up: (§1)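 Cells grown in RPMI with 10% fetal calf serum and penicillin, seeded in sextuplicate at 3 × 10^3 cells/well. After 24 h, cells were exposed 72 h to 5–200 µM. Viability was measured by MTT and expressed as treated/untreated × 100. IC50 was calculated from three independent experiments, reported as mean ± SD.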

In test [2] the target is T1, NAD-dependent protein deacetylase sirtuin-1 (Homo sapiens) (UniProt Q96EB6).
T1 sequence (whole entry): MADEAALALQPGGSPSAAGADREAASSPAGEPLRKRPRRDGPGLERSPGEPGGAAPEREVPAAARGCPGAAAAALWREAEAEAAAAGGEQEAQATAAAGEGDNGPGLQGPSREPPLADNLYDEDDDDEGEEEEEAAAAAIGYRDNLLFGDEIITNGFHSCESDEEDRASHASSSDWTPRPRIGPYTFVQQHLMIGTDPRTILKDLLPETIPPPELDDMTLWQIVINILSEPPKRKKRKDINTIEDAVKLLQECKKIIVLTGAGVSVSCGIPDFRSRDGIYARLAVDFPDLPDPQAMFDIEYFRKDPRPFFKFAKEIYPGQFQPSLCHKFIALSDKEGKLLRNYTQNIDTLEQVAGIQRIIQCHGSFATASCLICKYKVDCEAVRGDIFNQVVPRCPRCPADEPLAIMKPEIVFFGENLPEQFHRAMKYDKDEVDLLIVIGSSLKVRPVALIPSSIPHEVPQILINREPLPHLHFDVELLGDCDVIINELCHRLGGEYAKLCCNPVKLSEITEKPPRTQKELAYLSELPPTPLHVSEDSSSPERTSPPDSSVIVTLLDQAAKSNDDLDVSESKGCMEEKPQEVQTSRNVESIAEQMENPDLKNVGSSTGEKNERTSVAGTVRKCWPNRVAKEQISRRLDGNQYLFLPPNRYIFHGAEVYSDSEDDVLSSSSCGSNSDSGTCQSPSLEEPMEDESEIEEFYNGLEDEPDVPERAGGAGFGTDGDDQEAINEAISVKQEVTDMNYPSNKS
In words: Activation of SIRT1 in […] at 1 uM by fluorimetric assay. The settings on record: HaCaT, TDE = time-dependent effect. It counts as cell-free.

The next test concerns A549. In words: Antiproliferative activity against human A549 cells assessed as cell viability after 72 hrs by MTT assay. It counts as functional, cell-based. Conditions: A549, 72 h. Summed up:
as §1

Test [3] deals with HaCaT. As to the kind of experiment: Activation of AMPK/SIRT1 in human HaCaT cells assessed as nitric oxide production at 10 uM incubated for 1 hr in presence of compound C by DAF-2D staining-based fluorescence assay. The format is cell-based. Summed up:
(§2)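 HaCaT cells in DMEM with 10% FBS. DHP (10 µM) given for 1 h alone or together with 10 µM AMPK inhibitor compound C or 10 µM SIRT1 inhibitor EX-527. Intracellular NO read by flow cytometry after loading with 5 µM DAF-2D in medium (ex 485/em 538 nm). Expressed as % DAF-positive cells versus DMSO.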

The species entered for test [4] is Cavia porcellus. In words: Potency index, ratio of potency for test compound to potency for nifedipine for inhibition of calcium channel in guinea pig ileum longitudinal smooth muscle assessed as inhibition of calcium-induced contraction. The format is tissue-based.
In a further test the test system is HT-29. In words: Antiproliferative activity against human HT-29 cells assessed as cell viability after 72 hrs by MTT assay. The format is functional, cell-based. The settings on record: HT-29, 72 h. An outline of the steps:
as §1

The subject of the next test is Caov-3 cell line. In words: Antiproliferative activity against human Caov3 cells assessed as cell viability after 72 hrs by MTT assay. The format is functional, cell-based. The settings on record: Caov-3, 72 h. An outline of the steps:
as §1

For test [5], the system named is C2C12. As to the kind of experiment: Activation of AMPK/SIRT1 in mouse C2C12 cells assessed as increase in mitochondrial density at 30 uM after 16 hrs by Mitotracker Green staining-based confocal microscopy in presence of EX-527. It counts as cell-based. An outline of the steps:
(§3)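 C2C12 myoblasts plated overnight, then in serum-free HBSS pH 7.4 and treated 16 h at 30 µM, alone or with 5 µM inhibitor (EX-527 or compound C). Mitotracker Green at 200 nM final was added for the last 30 min. Cells were fixed in 4% paraformaldehyde, permeabilized with Triton X-100 and imaged by confocal microscopy with fixed settings. Alternatively, mitochondrial fluorescence was quantified in plates.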

The species entered for test [6] is Cavia porcellus. As to the kind of experiment: Antagonist activity at calcium channel in guinea pig smooth muscle assessed as inhibition of calcium-induced contraction in K+-depolarized aortic strips at 50 uM. An outline of the steps: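 Guinea-pig isolated aortic strips depolarized with 80 mM K+; read-out is percent inhibition of calcium-induced contraction.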

A further test deals with NCI-H1299. In words: Antiproliferative activity against human NCI-H1299 cells assessed as cell viability after 72 hrs by MTT assay. The format is functional, cell-based. The settings on record: NCI-H1299, 72 h. Summed up: as §1
For orientation: Formazan colour is commonly taken as a measure of viable cells.

The subject of another test is HEY. In words: Antiproliferative activity against human HEY cells assessed as cell viability after 72 hrs by MTT assay. The format is functional, cell-based. An outline of the steps: as §1
The target of test [7] is T1, NAD-dependent protein deacetylase sirtuin-1 (Homo sapiens). In words: Activation of SIRT1 in human HaCaT cells assessed as H4K16 deacetylation at 1 uM after 1 hr by Western blotting method. It counts as cell-based. An outline of the steps:
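HaCaT cells treated 1 h at 1 µM, DMSO as solvent control. Cells lysed in Laemmli buffer and immunoblotted for acetyl-H4K16 (1:1000), with total histone H4 as loading control. Bands quantified by densitometry. At least three independent experiments.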
A general note: In western blotting, separated proteins are transferred to a membrane and probed.

In test [8] the test system is C2C12. As to the kind of experiment: Activation of AMPK/SIRT1 in mouse C2C12 cells assessed as increase in mitochondrial density at 30 uM after 16 hrs by Mitotracker Green staining-based confocal microscopy in presence of compound C. It counts as cell-based. An outline of the steps:
as §3

The subject of a further test is LoVo. As to the kind of experiment: Antiproliferative activity against human LoVo cells assessed as cell viability after 72 hrs by MTT assay. It counts as functional, cell-based. Summed up:
as §1

The subject of test [9] is HaCaT. In words: Activation of AMPK/SIRT1 in human HaCaT cells assessed as nitric oxide production at 10 uM incubated for 1 hr in presence of EX-527 by DAF-2D staining-based fluorescence assay. It counts as cell-based. Summed up: as §2
Test [10] relates to C2C12. As to the kind of experiment: Activation of AMPK/SIRT1 in mouse C2C12 cells assessed as increase in mitochondrial density at 30 uM after 16 hrs by Mitotracker Green staining-based confocal microscopy. It counts as cell-based. An outline of the steps:
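Murine C2C12 myoblasts plated on coverslips and grown overnight at 37 °C, 5% CO2. Then switched to serum-free HBSS, pH 7.4, and treated 16 h at 30 µM, alone or with 5 µM compound C or EX-527. Mitotracker Green (200 nM final) added for the last 30 min. Cells fixed in 4% paraformaldehyde, permeabilized and imaged by confocal microscopy, with settings fixed on untreated cells. Plate fluorescence also quantified.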

The next test concerns HCT-116. As to the kind of experiment: Antiproliferative activity against human HCT116 cells assessed as cell viability after 72 hrs by MTT assay. Conditions: HCT-116, 72 h. The format is functional, cell-based. Summed up:
as §1

Test [11] has as its target T1, NAD-dependent protein deacetylase sirtuin-1 (Homo sapiens). In words: Activation of full-length GST-tagged recombinant human SIRT1 assessed as enzyme activity obtained without subtraction of intrinsic fluorescence using p53-based untagged peptide as substrate at 50 uM after 30 mins by SIRTainty assay.

As for `CCOC(=O)C1=CN(C(=O)c2ccccc2)C=C(C(=O)OCC)C1c1ccccc1`, the IC50 was 161 µM in [1]; 169 µM in the test with A549; 80 µM in the test with HT-29; above 200 µM in the test with Caov-3 cell line; 125 µM in the test with NCI-H1299; 143 µM in the test on HEY. Moreover, the IC50 was found to be 22 µM with LoVo and 62 µM in the test on HCT-116. Moreover, the Activity entry is “Tde” in [2] and 244% in test [11]. The result in the test on HaCaT [3], in the test on C2C12 [5], with C2C12 [8] and in the test on HaCaT [9] was inactive. In the test listed under Cavia porcellus [4], the Ratio is 720. The inhibition in the test filed under Cavia porcellus [6] was 12%. In addition, the outcome (in [7]; with C2C12 [10]) was Active.

Usually IC50 stands for the concentration at which inhibition is half-maximal. Usually inhibition stands for the drop in the measured response relative to a control, in per cent.
